What was measured:
[1] = target: RSK1 (Homo sapiens, UniProt Q15418); test: kinase panel; format: biochemical
[2] = target: GRK7 (Homo sapiens, UniProt Q8WTQ7); test: kinase panel; format: biochemical
[3] = target: MARK4 (Homo sapiens, UniProt Q96L34); test: kinase panel; format: biochemical
[4] = target: CLK4 (Homo sapiens, UniProt Q9HAZ1); test: kinase panel; format: biochemical
[5] = target: SGK1 (Homo sapiens, UniProt O00141); test: kinase panel; format: biochemical
[6] = target: SGK2 (Homo sapiens, UniProt Q9HBY8); test: kinase panel; format: biochemical
[7] = target: HCK (Homo sapiens, UniProt P08631); test: kinase panel; format: biochemical
[8] = target: SGK3 (Homo sapiens, UniProt Q96BR1); test: kinase panel; format: biochemical
[9] = target: AURORA-B (Homo sapiens, UniProt Q96GD4); test: kinase panel; format: biochemical
[10] = target: DAPK3 (Homo sapiens, UniProt O43293); test: kinase panel; format: biochemical
[11] = target: DCAMKL2 (Homo sapiens, UniProt Q8N568); test: kinase panel; format: biochemical
[12] = target: SNF1LK2 (Homo sapiens, UniProt Q9H0K1); test: kinase panel; format: biochemical
[13] = target: HIPK4 (Homo sapiens, UniProt Q8NE63); test: kinase panel; format: biochemical
[14] = target: IGF1R (Homo sapiens, UniProt P08069); test: kinase panel; format: biochemical
[15] = target: PIM2 (Homo sapiens, UniProt Q9P1W9); test: kinase panel; format: biochemical
[16] = target: PKACB (Homo sapiens, UniProt P22694); test: kinase panel; format: biochemical
[17] = target: IRAK1 (Homo sapiens, UniProt P51617); test: kinase panel; format: biochemical
[18] = target: EPH-A2 (Homo sapiens, UniProt P29317); test: kinase panel; format: biochemical
[19] = target: CAMK2D (Homo sapiens, UniProt Q13557); test: kinase panel; format: biochemical
[20] = target: JAK3 (Homo sapiens, UniProt P52333); test: kinase panel; format: biochemical
[21] = target: EPH-B2 (Homo sapiens, UniProt P29323); test: kinase panel; format: biochemical
[22] = target: CAMK4 (Homo sapiens, UniProt Q16566); test: kinase panel; format: biochemical
[23] = target: TNIK (Homo sapiens, UniProt Q9UKE5); test: kinase panel; format: biochemical
[24] = target: NEK6 (Homo sapiens, UniProt Q9HC98); test: kinase panel; format: biochemical
[25] = target: PRAK (Homo sapiens, UniProt Q8IW41); test: kinase panel; format: biochemical
[26] = target: TRKA (Homo sapiens, UniProt P04629); test: kinase panel; format: biochemical
[27] = target: LATS2 (Homo sapiens, UniProt Q9NRM7); test: kinase panel; format: biochemical
[28] = target: FES (Homo sapiens, UniProt P07332); test: kinase panel; format: biochemical
[29] = target: PRKD2 (Homo sapiens, UniProt Q9BZL6); test: kinase panel; format: biochemical
[30] = target: P38-DELTA (Homo sapiens, UniProt O15264); test: kinase panel; format: biochemical
[31] = target: TSSK2 (Homo sapiens, UniProt Q96PF2); test: kinase panel; format: biochemical
[32] = target: PTK5 (Homo sapiens, UniProt P42685); test: kinase panel; format: biochemical
[33] = target: PAK1 (Homo sapiens, UniProt Q13153); test: kinase panel; format: biochemical
[34] = target: H1 receptor (Homo sapiens, UniProt P35367); test: H1 receptor calcium assay; format: cell-based
[35] = target: PPARgamma Receptor (Homo sapiens, UniProt P37231); test: PPARgamma Receptor antagonist assay; format: cell-based
[36] = target: PXR Receptor (Homo sapiens, UniProt O75469); test: PXR Receptor antagonist assay; format: cell-based
[37] = target: Phosphodiesterase 3 (Homo sapiens, UniProt Q14432); test: Phosphodiesterase 3 assay; format: biochemical
[38] = target: Phosphodiesterase 4D (Homo sapiens, UniProt Q08499); test: Phosphodiesterase 4D assay; format: biochemical
[39] = target: Progesterone Receptor (Homo sapiens, UniProt P06401); test: Progesterone Receptor antagonist assay; format: cell-based
[40] = test system: HaCaT cells; test: Proliferation assay; format: cell-based; settings: Homo sapiens, 72 h, read-out: EC50 Proliferation
Method in brief: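 Cells were maintained in 10% FBS/RPMI with penicillin/streptomycin and plated at 500 cells/well in 10% FBS RPMI. Serially diluted test compound was pin-transferred. Viability was read after 3 days by CellTiter-Glo luminescence and normalized to 0.1% DMSO-treated cells and empty wells. EC50 was obtained by non-linear regression curve fitting.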

[41] = test system: exon19del/T790M EGFR Ba/F3 cells; test: Ba/F3 cell proliferation; format: cell-based; settings: EAI045 with cetuximab (10 μg/ml)
Method in brief: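 Ba/F3 cells, either parental or stably expressing mutant EGFR lines described earlier, were exposed to the test compound for 72 hours. Cell numbers were set empirically. Growth was read by MTS assay. Each point was run in six wells, and each experiment was repeated at least three times. Curves were fitted by non-linear regression to a sigmoidal dose response.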

Sequence of IGF1R (P08069 31-1367): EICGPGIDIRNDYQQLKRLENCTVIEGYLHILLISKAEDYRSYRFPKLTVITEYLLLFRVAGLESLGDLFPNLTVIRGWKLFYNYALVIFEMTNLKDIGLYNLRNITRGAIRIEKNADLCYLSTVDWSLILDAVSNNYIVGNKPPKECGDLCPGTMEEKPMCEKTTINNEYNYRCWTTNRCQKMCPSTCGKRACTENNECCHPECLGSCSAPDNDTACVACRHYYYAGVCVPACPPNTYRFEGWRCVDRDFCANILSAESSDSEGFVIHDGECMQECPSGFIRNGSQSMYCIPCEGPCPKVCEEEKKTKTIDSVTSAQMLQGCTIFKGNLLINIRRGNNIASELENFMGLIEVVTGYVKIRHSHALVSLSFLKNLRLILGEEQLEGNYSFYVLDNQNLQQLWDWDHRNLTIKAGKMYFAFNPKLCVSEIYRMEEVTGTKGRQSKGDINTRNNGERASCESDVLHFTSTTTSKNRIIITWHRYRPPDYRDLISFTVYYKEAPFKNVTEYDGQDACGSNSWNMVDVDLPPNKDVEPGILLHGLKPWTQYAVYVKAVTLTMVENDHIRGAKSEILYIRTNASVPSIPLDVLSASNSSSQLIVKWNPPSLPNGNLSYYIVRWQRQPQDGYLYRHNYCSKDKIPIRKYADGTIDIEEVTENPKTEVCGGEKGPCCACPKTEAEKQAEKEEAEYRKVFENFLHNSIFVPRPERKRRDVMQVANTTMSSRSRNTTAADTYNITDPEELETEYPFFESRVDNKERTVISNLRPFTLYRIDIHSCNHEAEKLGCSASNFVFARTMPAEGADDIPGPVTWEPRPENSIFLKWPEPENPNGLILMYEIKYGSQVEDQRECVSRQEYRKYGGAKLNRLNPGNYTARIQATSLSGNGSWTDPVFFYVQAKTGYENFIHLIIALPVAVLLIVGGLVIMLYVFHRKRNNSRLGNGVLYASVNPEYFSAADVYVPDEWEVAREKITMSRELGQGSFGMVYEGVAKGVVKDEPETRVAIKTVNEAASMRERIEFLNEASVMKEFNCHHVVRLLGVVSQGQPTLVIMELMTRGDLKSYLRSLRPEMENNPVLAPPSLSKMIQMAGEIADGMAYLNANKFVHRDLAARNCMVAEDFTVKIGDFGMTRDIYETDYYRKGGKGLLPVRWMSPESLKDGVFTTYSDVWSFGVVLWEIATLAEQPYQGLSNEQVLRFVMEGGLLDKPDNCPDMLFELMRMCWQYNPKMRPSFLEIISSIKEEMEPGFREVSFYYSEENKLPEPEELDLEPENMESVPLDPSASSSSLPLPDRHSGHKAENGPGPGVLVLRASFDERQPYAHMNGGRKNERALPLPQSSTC
Sequence of DAPK3 (O43293 whole entry): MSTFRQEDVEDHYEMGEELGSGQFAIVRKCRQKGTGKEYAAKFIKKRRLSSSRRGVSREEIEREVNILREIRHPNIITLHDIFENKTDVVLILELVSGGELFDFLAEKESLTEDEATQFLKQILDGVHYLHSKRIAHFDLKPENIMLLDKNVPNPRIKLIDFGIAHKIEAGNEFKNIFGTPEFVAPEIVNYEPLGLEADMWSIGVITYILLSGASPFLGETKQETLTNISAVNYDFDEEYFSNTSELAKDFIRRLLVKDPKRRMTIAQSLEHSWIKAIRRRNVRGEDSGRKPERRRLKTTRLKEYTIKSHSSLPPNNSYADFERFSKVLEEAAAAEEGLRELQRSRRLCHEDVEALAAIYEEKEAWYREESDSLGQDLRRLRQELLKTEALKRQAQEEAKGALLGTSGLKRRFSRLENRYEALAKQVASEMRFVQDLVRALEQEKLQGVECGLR
Sequence of EPH-B2 (P29323 19-1055): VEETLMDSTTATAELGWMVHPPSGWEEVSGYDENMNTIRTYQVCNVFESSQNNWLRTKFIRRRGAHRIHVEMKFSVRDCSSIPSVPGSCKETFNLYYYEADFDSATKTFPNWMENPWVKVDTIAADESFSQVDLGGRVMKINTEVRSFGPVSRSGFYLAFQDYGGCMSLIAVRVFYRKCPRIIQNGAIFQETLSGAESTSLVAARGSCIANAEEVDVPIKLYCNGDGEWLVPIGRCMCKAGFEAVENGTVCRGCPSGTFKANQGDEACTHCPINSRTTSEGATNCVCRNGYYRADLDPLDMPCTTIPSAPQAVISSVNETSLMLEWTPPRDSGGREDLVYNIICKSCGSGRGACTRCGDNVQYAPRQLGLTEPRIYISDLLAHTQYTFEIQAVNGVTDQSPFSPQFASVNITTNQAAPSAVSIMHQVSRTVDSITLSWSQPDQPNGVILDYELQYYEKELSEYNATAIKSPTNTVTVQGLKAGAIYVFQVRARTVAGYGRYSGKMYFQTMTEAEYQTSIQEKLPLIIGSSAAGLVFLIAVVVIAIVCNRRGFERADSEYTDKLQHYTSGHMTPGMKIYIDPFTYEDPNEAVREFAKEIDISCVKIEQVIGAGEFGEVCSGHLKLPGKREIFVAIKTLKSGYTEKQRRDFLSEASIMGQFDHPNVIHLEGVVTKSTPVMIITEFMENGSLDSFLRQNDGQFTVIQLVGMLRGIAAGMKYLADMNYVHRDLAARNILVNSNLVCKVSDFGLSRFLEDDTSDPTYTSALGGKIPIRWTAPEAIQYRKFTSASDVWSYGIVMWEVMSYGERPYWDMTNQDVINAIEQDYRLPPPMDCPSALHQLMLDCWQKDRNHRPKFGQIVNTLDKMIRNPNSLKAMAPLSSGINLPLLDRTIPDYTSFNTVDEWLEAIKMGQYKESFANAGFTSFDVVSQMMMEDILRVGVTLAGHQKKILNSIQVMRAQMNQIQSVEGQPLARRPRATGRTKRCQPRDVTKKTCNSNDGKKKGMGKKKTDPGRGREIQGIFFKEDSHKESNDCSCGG
Sequence of GRK7 (Q8WTQ7 whole entry): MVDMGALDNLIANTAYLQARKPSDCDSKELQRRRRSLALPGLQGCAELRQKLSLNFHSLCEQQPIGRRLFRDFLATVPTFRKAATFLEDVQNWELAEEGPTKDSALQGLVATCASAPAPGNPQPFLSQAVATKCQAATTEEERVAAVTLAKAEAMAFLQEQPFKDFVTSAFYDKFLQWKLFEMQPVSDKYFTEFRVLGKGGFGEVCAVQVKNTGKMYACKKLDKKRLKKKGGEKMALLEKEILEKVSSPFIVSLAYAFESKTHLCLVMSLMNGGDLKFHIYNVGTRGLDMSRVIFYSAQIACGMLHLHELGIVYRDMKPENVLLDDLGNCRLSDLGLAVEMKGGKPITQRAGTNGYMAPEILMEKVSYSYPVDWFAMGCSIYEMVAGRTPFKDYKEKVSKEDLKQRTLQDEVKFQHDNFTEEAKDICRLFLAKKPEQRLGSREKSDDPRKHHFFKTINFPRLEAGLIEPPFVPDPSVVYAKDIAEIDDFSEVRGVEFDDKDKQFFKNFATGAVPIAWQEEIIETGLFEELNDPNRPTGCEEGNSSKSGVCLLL
Sequence of CLK4 (Q9HAZ1 whole entry): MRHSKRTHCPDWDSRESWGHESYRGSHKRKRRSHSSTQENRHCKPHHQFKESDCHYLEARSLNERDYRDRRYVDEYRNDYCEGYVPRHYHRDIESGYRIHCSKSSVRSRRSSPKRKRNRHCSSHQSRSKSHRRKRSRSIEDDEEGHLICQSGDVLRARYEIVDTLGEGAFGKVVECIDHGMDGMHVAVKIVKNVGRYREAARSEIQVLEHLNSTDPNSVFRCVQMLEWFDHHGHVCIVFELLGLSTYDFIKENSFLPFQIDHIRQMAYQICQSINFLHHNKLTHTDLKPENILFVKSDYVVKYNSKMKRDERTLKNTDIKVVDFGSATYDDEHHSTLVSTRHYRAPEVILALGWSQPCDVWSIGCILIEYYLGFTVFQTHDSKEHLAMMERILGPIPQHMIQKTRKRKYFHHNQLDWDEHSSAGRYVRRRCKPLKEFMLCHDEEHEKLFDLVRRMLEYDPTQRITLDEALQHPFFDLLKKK
Sequence of NEK6 (Q9HC98 whole entry): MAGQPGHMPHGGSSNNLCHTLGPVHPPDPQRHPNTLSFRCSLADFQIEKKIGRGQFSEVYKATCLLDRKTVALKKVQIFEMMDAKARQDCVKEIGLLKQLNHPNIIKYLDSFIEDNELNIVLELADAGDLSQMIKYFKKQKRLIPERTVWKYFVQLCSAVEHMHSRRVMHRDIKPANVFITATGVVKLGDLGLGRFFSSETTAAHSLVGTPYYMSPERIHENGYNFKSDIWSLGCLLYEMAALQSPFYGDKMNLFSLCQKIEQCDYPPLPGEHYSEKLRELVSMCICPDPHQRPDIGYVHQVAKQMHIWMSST
Sequence of PRKD2 (Q9BZL6 whole entry): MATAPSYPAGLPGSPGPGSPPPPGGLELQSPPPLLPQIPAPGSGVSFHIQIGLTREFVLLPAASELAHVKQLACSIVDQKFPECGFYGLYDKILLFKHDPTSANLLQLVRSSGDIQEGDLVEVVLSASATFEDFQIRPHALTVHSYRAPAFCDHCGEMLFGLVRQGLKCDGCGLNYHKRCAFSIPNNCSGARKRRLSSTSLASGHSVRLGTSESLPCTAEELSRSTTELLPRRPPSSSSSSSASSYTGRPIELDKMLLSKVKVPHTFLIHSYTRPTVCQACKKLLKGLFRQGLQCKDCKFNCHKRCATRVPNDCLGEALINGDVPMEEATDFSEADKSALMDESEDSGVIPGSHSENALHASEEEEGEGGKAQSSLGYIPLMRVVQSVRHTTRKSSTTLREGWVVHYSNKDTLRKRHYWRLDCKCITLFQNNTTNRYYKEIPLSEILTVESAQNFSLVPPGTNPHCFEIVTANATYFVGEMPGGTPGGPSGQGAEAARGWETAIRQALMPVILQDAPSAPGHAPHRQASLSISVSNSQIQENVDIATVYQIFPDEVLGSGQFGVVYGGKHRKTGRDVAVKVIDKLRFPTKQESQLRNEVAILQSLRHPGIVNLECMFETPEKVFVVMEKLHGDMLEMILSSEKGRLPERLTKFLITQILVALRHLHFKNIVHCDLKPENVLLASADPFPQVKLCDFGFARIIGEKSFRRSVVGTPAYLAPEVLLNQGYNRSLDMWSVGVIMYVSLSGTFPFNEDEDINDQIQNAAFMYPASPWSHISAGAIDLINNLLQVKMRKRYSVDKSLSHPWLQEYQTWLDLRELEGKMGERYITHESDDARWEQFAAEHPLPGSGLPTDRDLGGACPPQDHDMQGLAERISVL

Molecule `O=C(Nc1nccs1)C(c1cc(F)ccc1O)N1Cc2ccccc2C1=O` (centres unmarked) [EAI045, 2-(5-fluoro-2-hydroxyphenyl)-2-(1-oxo-2,3-dihydro-1H-isoindol-2-yl)-N-(1,3-thiazol-2-yl)acetamide] has an inhibition at 1 µM [1] of 0%, an inhibition at 1 µM [2] of 0% and an inhibition at 1 µM [3] of 0%. The inhibition at 1 µM [4] was 0%, the inhibition at 1 µM [5] was 6% and the inhibition at 1 µM [6] was 0%. It also gave an inhibition at 1 µM [7] of 0%, an inhibition at 1 µM [8] of 0% and an inhibition at 1 µM [9] of 4%. For the same molecule, the inhibition at 1 µM [10] was 1%, the inhibition at 1 µM [11] was 0% and the inhibition at 1 µM [12] was 0%. For the same molecule, the inhibition at 1 µM [13] was 0%, the inhibition at 1 µM [14] was 4% and the inhibition at 1 µM [15] was 2%. For the same molecule, the inhibition at 1 µM [16] was 0%, the inhibition at 1 µM [17] was 4% and the inhibition at 1 µM [18] was 7%. The inhibition at 1 µM [19] was 4%, the inhibition at 1 µM [20] was 0% and the inhibition at 1 µM [21] was 0%. The inhibition at 1 µM [22] was 1%, the inhibition at 1 µM [23] was 0% and the inhibition at 1 µM [24] was 0%. The inhibition at 1 µM [25] was 0%, the inhibition at 1 µM [26] was 0% and the inhibition at 1 µM [27] was 2%. It also gave an inhibition at 1 µM [28] of 2%, an inhibition at 1 µM [29] of 2% and an inhibition at 1 µM [30] of 0%. The inhibition at 1 µM [31] was 0%, the inhibition at 1 µM [32] was 0% and the inhibition at 1 µM [33] was 0%. The IC50 [34] was greater than 30 µM, the IC50 [35] was greater than 30 µM and the IC50 [36] was greater than 3 µM. It also gave an IC50 [37] greater than 30 µM, an IC50 [38] greater than 30 µM and an IC50 [39] greater than 30 µM. The EC50 [40] was greater than 10 µM and the proliferation [41] was “not inhibited”.
